Assay outcomes deposited in PubChem by several laboratories.
STAT1 inh – STAT1 signaling inhibitors, primary screen, cell-based, HTS, luciferase reporter; NIH 3T3 STAT1-luciferase reporter, IFN-gamma, luminescence; inhibition, % at 5.5 µM; hit rate 0.35% among 200,000;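 active = inhibition above a set limit, the mean inhibition across all tested compounds plus 3 SD, cut at about 34% in these data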
STAT3 blocker – IL-6 driven STAT3 reporter inhibitors, primary screen, U3A cells, luciferase, luminescence, MLSCN library; inhibition, % at 5.5 µM; AID 862, 2007; hit rate 0.89% among 190,000; IL-6 STAT3-luciferase reporter; host cell line lacks STAT1;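 active = inhibition above the mean inhibition across all screened compounds plus 3 SD, cut at about 44% in these data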
PPC-1+TRAIL kill – compounds killing PPC-1 cancer cells with TRAIL present, primary screen, TRAIL potentiator project, ATPLite luminescence, uHTS. hit rate 0.41% among 220,000. cell killing (% activity), % at 4 µM or 5 µM. PPC-1 cells + TRAIL, ATPLite viability luminescence;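 active = cell killing above 50% in the first pass at 4 µM, then a duplicate retest at 5 µM averaging 50% or more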
STAT3 act-1 – IL-6 driven STAT3 reporter potentiators, primary screen, U3A cells, luciferase, luminescence, MLSCN library. IL-6 STAT3-luciferase reporter; 100% = signal with IL-6 EC80 alone. hit rate 0.91% among 190,000. activation (% of control), % at 5.6 µM;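 active = activation above the screen-wide mean of compound activation plus 3 SD, cut at about 130% in these data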
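Test system: Human STAT1-deficient U3A cells with stable STAT3-luciferase reporter | Also added: Interleukin-6, 33 ng/mL | Timing: Compound pre-incubation 1 h before IL-6, then 6 h stimulation at 37 °C | Technique: Luciferase reporter luminescence | Read-out: Percent of IL-6-only median luminescence | Benchmarks: IL-6-only wells as 100% reference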
C8 TRAIL sens – viability loss with TRAIL in NB7+C8 cells, primary screen, TRAIL sensitizer project, cell-based, ATPlite luminescence; inhibition (viability loss, TRAIL sensitization), % at 10 µM; hit rate 1% among 360,000; AID 624354, 2012;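 active = compounds causing at least 50% loss of cell viability in the single-dose screen, relative to plate controls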
STAT3 act-2 – STAT3 reporter potentiators, retest of hits, confirmation, U3A cells, luciferase, luminescence | hit rate 64% among 1,200 | IL-6 potentiation; U3A cells lack STAT1; 100 means same as IL-6 alone | shares compounds with STAT3 act-1 | AID 1267, 2008 | potentiation (% of control), % at 5.7 µM;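 active = percent activation of the STAT3 luciferase reporter above a set limit taken from the earlier primary screen, cut at about 130% in these data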
NFkB act STAT3ct – NF-kB reporter activators in human cells, counter-screen for STAT3 activator project | NF-kappaB reporter activation | activation (% of control), % at 5.7 µM | shares compounds with STAT3 act-1 | hit rate 11% among 1,200; in the data active = activation above about 120%;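 also: reporter induced by TNF-alpha stimulation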
STAT1 act STAT3c – STAT1 reporter activators, IFN-gamma induced, counter-screen for STAT3 activator project, cell-based, NIH 3T3, luciferase luminescence; NIH 3T3 STAT1-luciferase reporter; hit rate 13% among 1,200; activation (% of control), % at 5.7 µM; shares compounds with STAT3 act-1;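 active = activation above the solvent-only control well mean plus 3 SD, set per screening run, cut at about 120% in these data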
Numbers stand for hits; 0 = inactive; - = no result given. This is a sample that favours compounds with a hit; in the whole collection about 1.8% have one here.

SMILES	STAT1 inh	STAT3 blocker	PPC-1+TRAIL kill	STAT3 act-1	C8 TRAIL sens	STAT3 act-2	NFkB act STAT3ct	STAT1 act STAT3c
Cc1nn(-c2ccccc2)c(C)c1/C=N/NC(=O)c1cc(O)cc(O)c1	-	-	-	-	0	-	-	-
Cc1ccc(-c2nc(N)n(C(=O)Cc3ccccc3)n2)cc1	0	0	0	0	0	-	-	-
CC1CCOC2(O1)C(=O)N(CN1CCN(c3ccccc3F)CC1)c1ccccc12 (stereo not given)	0	0	0	148	0	0	0	0
CCc1nnc(NC(=O)c2ccc(OC)c(S(=O)(=O)N3CCCC3)c2)s1	-	-	-	-	0	-	-	-
COc1ccc(-n2nc3cc(C)c(NC(=O)C(C)C)cc3n2)cc1	0	0	0	0	-	-	-	-
Cc1ccc(Cl)cc1N1CCN(C(=O)Cc2c(C(=O)O)[nH]c3ccc(Cl)cc23)CC1	0	0	0	0	0	-	-	-
CCCCCOP(=O)(OCCCCC)C1(NS(=O)(=O)c2ccccc2)C=CC(=O)c2ccccc21 (stereo not given)	0	0	0	136.9	0	0	0	0
COc1ccc(OC)c(NC(=O)c2cc3ccccc3o2)c1	0	0	0	136	0	0	0	0
O=C1OCC2=C1C(c1ccc(F)cc1)c1cc3c(cc1N2)OCO3 (stereo not given)	0	0	0	136	0	0	153	0
COc1cccc2cc3c(=O)n(-c4ccccc4)nc-3oc12	0	0	0	141	0	0	0	0
COC(=O)c1n[nH]c2ccccc12	0	0	0	160.4	0	153.9	0	0
N/C(=N\NC(=O)c1ccc(F)cc1)c1cc2ccccc2oc1=O	0	0	0	146.5	0	142.1	0	0
Cc1ccc(-c2nnn3c2nc(Cl)c2ccccc23)cc1	0	0	0	147.3	0	145.3	0	0
COc1ccc(C(=O)NCC(=O)OCC(=O)NCCC2=CCCCC2)cc1	0	0	0	0	0	-	-	-
COc1ccc(-c2nnc(Nc3nc4c(OC)cccc4s3)o2)cc1	0	0	0	159.1	0	136.5	0	0
Cc1noc(C)c1-c1ccc(C(=O)NCc2ccc(Cl)cc2)c2occc12	-	-	-	-	0	-	-	-
CNC[C@@H]1OCc2ccccc2-c2c(n(C)c3ccccc23)C(=O)N([C@H](C)CO)C[C@H]1C	-	-	-	-	0	-	-	-
CC1=C(C#N)C(c2ccccc2O)C(C#N)=C(C)N1	0	0	0	142.6	0	150.7	0	0
C=CCn1c(COc2ccc(CC)cc2)nnc1SC/C(O)=C(\C#N)c1nc2ccccc2[nH]1	0	0	0	160.3	0	150.2	0	0
O=c1c2ccccc2nc(SCc2nc3ccccc3s2)n1CCCO	0	0	0	137.1	0	151.4	120.8	151.2
O=C1OCC2=C1C(c1ccc(F)cc1)c1cc3c(cc1N2)OCCO3 (stereo not given)	0	0	0	138	0	0	0	0
C/[N+]([O-])=C/c1c(OCc2ccc(Cl)cc2Cl)ccc2ccccc12	0	0	0	138.2	0	0	0	0
COc1cccc(-c2cn3nc(C)c(C)nc3n2)c1	0	0	0	0	0	-	-	-
COc1cc(/C=C/c2ccc(O)cc2)cc(OC)c1	-	-	0	-	0	-	-	-
CCCN(CCC)C(=O)c1cc(-c2ccc3c(c2)OCO3)nc2ccccc12	0	0	0	154.2	0	137.9	0	0
SMILES	STAT1 inh	STAT3 blocker	PPC-1+TRAIL kill	STAT3 act-1	C8 TRAIL sens	STAT3 act-2	NFkB act STAT3ct	STAT1 act STAT3c
CCOC(=O)CN1C=C(c2ccc3ccccc3n2)C(C[N+](=O)[O-])c2ccccc21 (stereo not given)	0	0	0	156.8	0	135.9	0	0
CN=c1scc(-c2ccc(Br)cc2)n1C	0	0	0	0	0	-	-	-
COc1cc(/C=C/c2nc3ccccc3c(=O)[nH]2)cc(OC)c1OC	-	-	-	-	0	-	-	-
Cn1c(O)c(N=Nc2ccc(F)cc2)c2ccccc21	0	0	0	152.3	0	165.2	0	0
O=C(COC(=O)c1cccs1)Nc1cccc(S(=O)(=O)N2CCCCC2)c1	-	-	-	-	0	-	-	-
COC(=O)C(C(=O)OC)c1ccccc1NS(=O)(=O)c1c(C)cc(C)cc1C	-	-	-	-	0	-	-	-
COc1ccc(C(=O)C[C@@H]2OC3CCCCC3N2S(=O)(=O)c2ccc(C)cc2)cc1OC (stereo not given in full)	-	-	-	-	0	-	-	-
C/C(=C\C(=S)Nc1ccccc1)Nc1cccc2ccccc12	0	0	0	155	0	142	0	0
O=C1CC(Nc2ccc3ccccc3c2)C(=O)N1Cc1ccccc1 (stereo not given)	0	0	0	138	0	135	0	0
COc1ccc(C2C(C)C(=O)C(C)C(c3ccc(OC)cc3)N2N=O)cc1 (stereo not given)	-	-	-	-	0	-	-	-
CCOc1ccc(N/C=C\C(=O)c2ccc3c(c2)OCO3)cc1	0	0	-	0	0	-	-	-
Fc1cccc(-c2nnn3c2nc(Cl)c2ccccc23)c1	0	0	0	165.1	0	183.2	0	0
COc1ccc(OCc2n(CC(=O)OC3CC(C)CCC3C(C)C)c3ccccc3[n+]2C)cc1 (stereo not given)	-	-	0	-	0	-	-	-
CCc1ccccc1Nc1nc(N)nc(COC(=O)c2cccn2C)n1	0	0	0	147	0	150	0	125
CN(C)c1ccc(-c2csc(C(C)(O)c3cccc(F)c3)n2)cc1 (stereo not given)	-	-	-	-	0	-	-	-
Cn1c(O)c(N=Nc2nc(-c3ccccc3)cs2)c2ccccc21	0	0	0	146.8	0	158.7	0	0
Oc1ccc(Br)cc1-c1cc(-c2ccccc2)n[nH]1	0	0	0	141	0	0	0	0
Cc1nnc(NC(=O)CCN2C(=O)C3CC=CCC3C2=O)s1 (stereo not given)	-	-	-	-	0	-	-	-
CCCCCC(=O)N1C[C@H](O)[C@@H](n2cc(COC(=O)c3ccccc3)nn2)C[C@@H]1c1ccc(OC)cc1	-	-	-	-	0	-	-	-
CCc1c(C)sc(NC(=O)c2ccco2)c1C(=O)N1CCOCC1	0	0	0	137.6	0	0	0	0
S=C1NC2(CCCCC2)Nc2ccccc21	0	0	0	138	0	0	0	0
